{"source": "ChEMBL document CHEMBL3352791", "about": "“Thioaryl naphthylmethanone oxime ether analogs as novel anticancer agents” (J Med Chem, 2014)", "key": {"MCF7 [1]": {"test_system": "MCF7", "test": "Induction of apoptosis in human […] cells assessed as increase in Bax to Bcl2 ratio at 5 uM after 24 hrs by immunoblotting analysis", "type": "functional, cell-based", "in_short": "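Immunoblot of Bax and Bcl-2 in cell lysates, loading normalized to actin; mean ± SEM, three independent experiments.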"}, "MDA-MB-231 [2]": {"test_system": "MDA-MB-231", "test": "Inhibition of VEGF expression in human MDA-MB-231 cells at 5 uM by ELISA", "type": "functional, cell-based"}, "[3]": {"target": "High affinity cAMP-specific and IBMX-insensitive 3',5'-cyclic phosphodiesterase 8A (Homo sapiens) (UniProt O60658)", "sequence (O60658 whole entry, canonical isoform)": "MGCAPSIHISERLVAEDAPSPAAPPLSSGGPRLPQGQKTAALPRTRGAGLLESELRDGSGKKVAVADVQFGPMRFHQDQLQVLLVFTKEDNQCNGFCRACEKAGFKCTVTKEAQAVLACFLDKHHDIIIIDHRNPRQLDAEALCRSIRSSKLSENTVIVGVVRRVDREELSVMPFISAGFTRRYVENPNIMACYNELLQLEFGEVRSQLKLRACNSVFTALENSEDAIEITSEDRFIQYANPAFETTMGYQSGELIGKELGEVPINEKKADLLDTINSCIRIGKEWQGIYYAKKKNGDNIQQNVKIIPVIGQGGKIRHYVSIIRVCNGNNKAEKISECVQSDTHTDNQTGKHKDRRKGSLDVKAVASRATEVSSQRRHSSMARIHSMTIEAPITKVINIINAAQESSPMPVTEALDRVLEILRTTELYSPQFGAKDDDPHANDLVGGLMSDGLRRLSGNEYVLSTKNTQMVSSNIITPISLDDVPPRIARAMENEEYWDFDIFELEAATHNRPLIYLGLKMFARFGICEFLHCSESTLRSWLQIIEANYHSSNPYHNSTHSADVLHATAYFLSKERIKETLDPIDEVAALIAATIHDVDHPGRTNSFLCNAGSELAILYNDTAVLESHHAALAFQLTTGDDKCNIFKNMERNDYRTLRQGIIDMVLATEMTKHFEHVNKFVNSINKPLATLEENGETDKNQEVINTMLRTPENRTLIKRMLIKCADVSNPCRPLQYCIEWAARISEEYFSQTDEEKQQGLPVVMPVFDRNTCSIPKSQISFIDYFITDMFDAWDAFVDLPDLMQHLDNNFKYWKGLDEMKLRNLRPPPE", "test": "Inhibition of PDE8A1 (unknown origin) activity at 1 to 10 uM", "in_short": "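Recombinant PDE isoform activity was read by fluorescence polarization. A binding reagent complexes with the nucleotide monophosphate that the phosphodiesterase generates from cAMP/cGMP, and this raises the polarization of the labelled substrate. Reference standards were PDE1A3 10µM IBMX, PDE2A3 1nM BAY 60-7550, PDE3CAT 1µM cilostazol, PDE4CAT rolipram, PDE5CAT 0.1µM sildenafil, PDE7A […], PDE8A1 10µM BRL-50481, PDE9A1 1µM SB 36216 and PDE11A1 dipyridamole.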"}, "MCF7 [4]": {"test_system": "MCF7", "test": "Induction of apoptosis in human […] cells assessed as caspase 3 activation at 2.5 to 7.5 uM by Caspase-Glo assay", "type": "functional, cell-based", "in_short": "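Caspase-3 activity by Caspase-Glo 3 luminescent kit.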"}, "MCF7 [5]": {"test_system": "MCF7", "test": "Induction of apoptosis in human […] cells", "type": "functional, cell-based"}, "MCF7 [6]": {"test_system": "MCF7", "test": "Antiinvasion activity in human MCF7 cells assessed as inhibition of FBS-induced cell invaded to matrigel coated invasion chamber at 1 uM after 24 hrs by Transwell invasion assay", "type": "functional, cell-based"}, "[7]": {"target": "T1, Signal transducer and activator of transcription 1-alpha/beta (Homo sapiens) (UniProt P42224)", "T1 sequence (whole entry)": "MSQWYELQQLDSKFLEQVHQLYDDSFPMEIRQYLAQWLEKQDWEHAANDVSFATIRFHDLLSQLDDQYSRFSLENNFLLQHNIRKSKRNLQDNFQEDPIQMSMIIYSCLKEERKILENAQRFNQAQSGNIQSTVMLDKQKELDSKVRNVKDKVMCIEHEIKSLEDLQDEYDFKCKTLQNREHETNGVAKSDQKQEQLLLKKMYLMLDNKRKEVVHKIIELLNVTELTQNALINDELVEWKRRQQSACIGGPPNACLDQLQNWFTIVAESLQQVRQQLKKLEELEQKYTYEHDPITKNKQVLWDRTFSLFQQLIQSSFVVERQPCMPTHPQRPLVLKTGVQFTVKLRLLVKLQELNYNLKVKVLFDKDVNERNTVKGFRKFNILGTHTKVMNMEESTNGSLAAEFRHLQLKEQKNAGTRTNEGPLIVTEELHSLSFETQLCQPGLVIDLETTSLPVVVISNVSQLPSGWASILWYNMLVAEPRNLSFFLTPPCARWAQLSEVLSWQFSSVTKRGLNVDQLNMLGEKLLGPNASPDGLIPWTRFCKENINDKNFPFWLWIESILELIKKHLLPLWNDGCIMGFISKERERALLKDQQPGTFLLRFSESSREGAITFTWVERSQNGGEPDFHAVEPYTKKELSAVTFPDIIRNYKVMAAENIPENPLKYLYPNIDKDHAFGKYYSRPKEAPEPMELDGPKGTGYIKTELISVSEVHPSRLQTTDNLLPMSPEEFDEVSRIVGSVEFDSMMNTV", "test": "Inhibition of basal level STAT1 phosphorylation in human MCF7 cells at 1 uM by ELISA", "type": "cell-based"}, "MDA-MB-231 [8]": {"test_system": "MDA-MB-231", "test": "Cytotoxicity against human MDA-MB-231 cells assessed as cell viability at 5 uM by MTT assay in presence of 100 ng/ml cholera toxin for 16 hrs", "type": "functional, cell-based"}, "MDA-MB-231 [9]": {"test_system": "MDA-MB-231", "test": "Inhibition of IGF1 expression in human MDA-MB-231 cells at 5 uM by ELISA", "type": "functional, cell-based"}, "[10]": {"target": "Signal transducer and activator of transcription 3 (Homo sapiens) (UniProt P40763)", "sequence (P40763 whole entry)": "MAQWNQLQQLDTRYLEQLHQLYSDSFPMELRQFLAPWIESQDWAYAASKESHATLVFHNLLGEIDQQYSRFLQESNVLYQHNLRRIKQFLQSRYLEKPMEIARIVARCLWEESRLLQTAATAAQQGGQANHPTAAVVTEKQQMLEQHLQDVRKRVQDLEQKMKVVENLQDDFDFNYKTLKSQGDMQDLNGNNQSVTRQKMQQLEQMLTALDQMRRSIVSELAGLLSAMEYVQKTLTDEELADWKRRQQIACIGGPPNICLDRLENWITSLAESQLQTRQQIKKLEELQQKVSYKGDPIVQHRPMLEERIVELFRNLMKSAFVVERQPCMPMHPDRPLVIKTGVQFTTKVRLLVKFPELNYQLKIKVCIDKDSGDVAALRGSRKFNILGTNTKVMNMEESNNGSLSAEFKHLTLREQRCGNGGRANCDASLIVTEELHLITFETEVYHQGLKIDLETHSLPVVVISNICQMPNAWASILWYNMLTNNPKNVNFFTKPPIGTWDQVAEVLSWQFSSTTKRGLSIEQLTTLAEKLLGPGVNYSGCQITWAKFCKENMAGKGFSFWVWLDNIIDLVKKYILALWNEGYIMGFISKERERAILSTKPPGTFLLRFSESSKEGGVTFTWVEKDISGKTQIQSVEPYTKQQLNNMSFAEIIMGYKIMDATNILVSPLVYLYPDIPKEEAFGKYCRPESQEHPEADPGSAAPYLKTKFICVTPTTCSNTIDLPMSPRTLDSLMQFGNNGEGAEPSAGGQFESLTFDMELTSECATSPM", "test": "Inhibition of EGF-induced STAT3 phosphorylation in human MDA-MB-231 cells at 1 uM by ELISA", "type": "cell-based"}, "MDA-MB-231 [11]": {"test_system": "MDA-MB-231", "test": "Induction of apoptosis in human […] cells assessed as caspase 3 activation at 2.5 to 7.5 uM by Caspase-Glo assay", "type": "functional, cell-based", "in_short": "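Caspase-8, -9 and -3 activities measured with Caspase-Glo 8, 9 and 3 kits; mean ± SEM from three independent experiments.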"}, "MDA-MB-231 [12]": {"test_system": "MDA-MB-231", "test": "Antiproliferative activity against human […] cells at 2.5 to 7.5 uM by annexin V-FITC/propidium iodide staining-based flow cytometric analysis", "type": "functional, cell-based"}, "MDA-MB-231 [13]": {"test_system": "MDA-MB-231", "test": "Inhibition of INS expression in human MDA-MB-231 cells at 5 uM by ELISA", "type": "functional, cell-based"}, "[14]": {"target": "Epidermal growth factor receptor (Homo sapiens) (UniProt P00533)", "sequence (P00533 whole entry)": "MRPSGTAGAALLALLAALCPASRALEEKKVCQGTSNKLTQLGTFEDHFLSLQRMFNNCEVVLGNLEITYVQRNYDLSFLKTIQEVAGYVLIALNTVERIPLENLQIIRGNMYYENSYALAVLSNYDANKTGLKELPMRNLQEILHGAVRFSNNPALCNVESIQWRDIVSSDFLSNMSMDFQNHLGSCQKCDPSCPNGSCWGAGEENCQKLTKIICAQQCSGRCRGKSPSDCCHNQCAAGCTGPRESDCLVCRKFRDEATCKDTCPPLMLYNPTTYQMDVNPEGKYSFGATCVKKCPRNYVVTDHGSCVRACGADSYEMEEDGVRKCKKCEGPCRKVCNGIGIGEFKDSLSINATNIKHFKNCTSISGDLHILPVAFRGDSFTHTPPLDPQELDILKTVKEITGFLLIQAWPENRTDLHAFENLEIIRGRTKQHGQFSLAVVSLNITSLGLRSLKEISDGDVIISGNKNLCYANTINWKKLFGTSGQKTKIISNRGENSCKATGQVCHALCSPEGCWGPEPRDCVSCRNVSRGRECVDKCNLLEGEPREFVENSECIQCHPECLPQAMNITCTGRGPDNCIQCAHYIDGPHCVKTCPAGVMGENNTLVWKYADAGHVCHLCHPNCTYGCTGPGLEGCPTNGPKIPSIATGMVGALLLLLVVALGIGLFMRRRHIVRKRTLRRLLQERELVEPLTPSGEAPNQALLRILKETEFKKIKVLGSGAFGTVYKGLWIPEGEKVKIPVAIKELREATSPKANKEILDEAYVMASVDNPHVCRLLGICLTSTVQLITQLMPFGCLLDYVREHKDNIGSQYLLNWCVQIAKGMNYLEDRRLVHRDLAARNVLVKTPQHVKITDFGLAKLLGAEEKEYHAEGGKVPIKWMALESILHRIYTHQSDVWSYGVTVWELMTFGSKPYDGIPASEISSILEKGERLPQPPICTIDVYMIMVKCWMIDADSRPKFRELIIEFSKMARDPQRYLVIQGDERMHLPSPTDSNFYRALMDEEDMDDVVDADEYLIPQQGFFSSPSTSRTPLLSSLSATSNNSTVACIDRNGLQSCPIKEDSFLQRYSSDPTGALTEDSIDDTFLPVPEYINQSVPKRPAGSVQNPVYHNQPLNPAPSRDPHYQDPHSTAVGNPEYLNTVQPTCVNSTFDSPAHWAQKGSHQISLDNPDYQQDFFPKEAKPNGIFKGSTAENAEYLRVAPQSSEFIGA", "test": "Inhibition of EGF-induced EGFR phosphorylation at Tyr1045 in human MCF7 cells at 1 uM by ELISA", "type": "cell-based"}, "[15]": {"target": "Epidermal growth factor receptor (Homo sapiens) (UniProt P00533)", "test": "Inhibition of EGF-induced EGFR phosphorylation at Tyr1068 in human MCF7 cells at 0.5 uM by ELISA", "type": "cell-based"}, "[16]": {"target": "RAC-alpha serine/threonine-protein kinase (Homo sapiens) (UniProt P31749)", "sequence (P31749 whole entry)": "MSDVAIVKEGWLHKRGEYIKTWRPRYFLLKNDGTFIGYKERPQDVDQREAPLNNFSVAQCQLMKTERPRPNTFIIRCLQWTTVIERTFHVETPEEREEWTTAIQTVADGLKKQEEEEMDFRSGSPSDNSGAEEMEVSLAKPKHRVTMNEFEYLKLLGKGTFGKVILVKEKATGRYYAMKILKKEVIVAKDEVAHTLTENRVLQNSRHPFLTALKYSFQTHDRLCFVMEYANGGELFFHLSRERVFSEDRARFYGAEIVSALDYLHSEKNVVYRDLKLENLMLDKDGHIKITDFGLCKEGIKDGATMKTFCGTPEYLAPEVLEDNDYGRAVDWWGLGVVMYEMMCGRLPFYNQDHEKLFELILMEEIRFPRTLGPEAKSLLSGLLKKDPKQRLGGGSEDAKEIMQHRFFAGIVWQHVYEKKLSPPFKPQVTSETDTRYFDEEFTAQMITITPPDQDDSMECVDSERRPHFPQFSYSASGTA", "test": "Inhibition of basal level AKT phosphorylation in human MCF7 cells at 1 uM by ELISA", "type": "cell-based"}, "[17]": {"target": "Proto-oncogene tyrosine-protein kinase Src (Homo sapiens) (UniProt P12931)", "sequence (P12931 2-536 limits assumed)": "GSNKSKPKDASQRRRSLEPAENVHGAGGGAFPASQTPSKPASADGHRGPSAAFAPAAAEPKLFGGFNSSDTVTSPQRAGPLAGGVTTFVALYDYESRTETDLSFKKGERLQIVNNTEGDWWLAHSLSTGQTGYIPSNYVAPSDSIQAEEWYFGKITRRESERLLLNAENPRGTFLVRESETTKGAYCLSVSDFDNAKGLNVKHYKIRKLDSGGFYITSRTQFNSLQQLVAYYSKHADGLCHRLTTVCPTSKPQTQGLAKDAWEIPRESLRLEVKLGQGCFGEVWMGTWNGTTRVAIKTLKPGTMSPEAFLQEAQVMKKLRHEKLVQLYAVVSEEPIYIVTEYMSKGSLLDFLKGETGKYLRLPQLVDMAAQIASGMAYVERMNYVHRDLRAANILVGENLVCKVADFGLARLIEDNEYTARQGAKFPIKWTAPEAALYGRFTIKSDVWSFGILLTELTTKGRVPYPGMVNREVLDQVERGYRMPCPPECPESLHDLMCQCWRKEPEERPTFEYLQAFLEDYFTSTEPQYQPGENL", "test": "Inhibition of cSRC (unknown origin) at 10 uM", "in_short": "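Cell-free kinase profiling was run as a standard 33P-ATP-based in vitro kinase assay.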"}, "[18]": {"test": "Safety index, ratio of IC50 for human MCF10A cells to EC50 for human ER-positive MDA-MB-231 cells", "conditions": "MCF10A cells versus"}, "MDA-MB-231 [19]": {"test_system": "MDA-MB-231", "test": "Antiproliferative activity against human […] cells assessed as growth recovery treated up to 5 uM for 24 hrs followed by maintained in drug free medium for 72 hrs by MTT assay", "type": "functional"}, "MCF7 [20]": {"test_system": "MCF7", "test": "Cell cycle arrest in human […] cells assessed as accumulation at G1 phase at 2.5 uM by propidium iodide staining by FACS analysis (reference value: 62.88%)", "type": "functional"}, "[21]": {"test": "Antiproliferative activity against mouse NIH/3T3 cells after 24 hrs by MTT assay", "type": "functional, cell-based", "conditions": "NIH3T3, 24 h", "in_short": "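MTT viability: cells seeded at 1×10^4 per well in DMEM with 10% FBS, left to adhere overnight, then serum-starved 4 h. Compounds were given at a range of doses, with 0.1% DMSO vehicle as control. EC50 was taken from dose-response curves spanning 100nM-50µM. Data are mean ± SEM from at least three independent experiments.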"}, "MCF7 [22]": {"test_system": "MCF7", "test": "Antitumor activity against human MCF7 cells xenografted in NIH-3 mouse assessed as reduction in tumor volume at 16 mg/kg, po for 25 days relative to control", "type": "functional", "conditions": "MCF7, 600 h"}, "MCF7 [23]": {"test_system": "MCF7", "test": "Cell cycle arrest in human […] cells assessed as accumulation at G2 phase at 7.5 uM by propidium iodide staining by FACS analysis (reference value: 10.96%)", "type": "functional"}}, "note": "Activity calls are given as the source filed them. The calls are words filed in the database; no cut-off is given here."}
{"compound": "CCN(CC)CCO/N=C(\\c1ccc(SC)cc1)c1cccc2ccccc12", "values": [{"measurement": "Activity", "setting": "MCF7 [1]", "result": "Active"}, {"measurement": "inhibition", "setting": "MDA-MB-231 [2]", "result": "inactive"}, {"measurement": "inhibition", "setting": "[3]", "result": "inactive"}, {"measurement": "Activity", "setting": "MCF7 [4]", "result": "inactive"}, {"measurement": "Activity", "setting": "MCF7 [5]", "result": "Active"}, {"measurement": "Activity", "setting": "MCF7 [6]", "result": "Active"}, {"measurement": "inhibition", "setting": "[7]", "result": "inactive"}, {"measurement": "inhibition", "setting": "MDA-MB-231 [8]", "result": "Active"}, {"measurement": "inhibition", "setting": "MDA-MB-231 [9]", "result": "inactive"}, {"measurement": "inhibition", "setting": "[10]", "result": "Active"}, {"measurement": "Activity", "setting": "MDA-MB-231 [11]", "result": "Active"}, {"measurement": "Activity", "setting": "MDA-MB-231 [12]", "result": "Active"}, {"measurement": "inhibition", "setting": "MDA-MB-231 [13]", "result": "inactive"}, {"measurement": "inhibition", "setting": "[14]", "result": "Active"}, {"measurement": "inhibition", "setting": "[15]", "result": "Active"}, {"measurement": "inhibition", "setting": "[16]", "result": "inactive"}, {"measurement": "inhibition", "setting": "[17]", "result": "inactive"}]}
{"compound": "CCN(CC)CCO/N=C(\\c1ccc(SC)cc1)c1cccc2ccccc12.O=C(O)C(=O)O", "values": [{"measurement": "selectivity ratio", "setting": "[18]", "result": 50}, {"measurement": "Activity", "setting": "MDA-MB-231 [19]", "result": 20, "unit": "%"}, {"measurement": "Activity", "setting": "MCF7 [20]", "result": 70.71, "unit": "%"}, {"measurement": "IC50", "setting": "[21]", "result": "> 20", "unit": "µM"}, {"measurement": "inhibition in vivo at 16 mg/kg", "setting": "MCF7 [22]", "result": 50, "unit": "%"}, {"measurement": "Activity", "setting": "MCF7 [23]", "result": 13.98, "unit": "%"}]}
